Test results taken from ChEMBL document CHEMBL1156820, “Novel highly potent and selective sigma 1 receptor antagonists related to spipethiane” (J Med Chem, 2010).
Active and inactive are the calls of the source.

What was measured:
[1] = Selectivity for human sigma1 receptor over rat sigma2 receptor
Procedure, shortened: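 Selectivity ratio is the antilog of pKi(σ1) minus pKi(σ2). σ1 binding: Jurkat membranes with [3H](+)-pentazocine (8 nM). σ2 binding: rat cortex membranes with [3H]DTG (5 nM) plus 300 nM (+)-pentazocine. Both run 2 h at 22 °C in 5 mM Tris/HCl pH 7.4, nonspecific binding with 10 μM haloperidol.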

[2] = molecular target: Sigma non-opioid intracellular receptor 1 (Homo sapiens, UniProt Q99720); assay: Displacement of [3H](+)-pentazocine from sigma1 receptor in human Jurkat cell membrane; assay type: cell membranes
[3] = Displacement of [3H]DTG from sigma2 receptor in rat cerebral cortex cell membrane; assay type: cell membranes
Procedure, shortened: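 Rat cerebral cortex membranes (100-200 μg protein) incubated with [3H]DTG (5 nM) and 300 nM (+)-pentazocine to mask σ1 sites, across a range of test concentrations, 2 h at 22 °C in 5 mM Tris/HCl pH 7.4. Nonspecific binding defined with 10 μM haloperidol. GF/B filtration, scintillation counting. Triplicates; Ki from two to three experiments.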

[4] = Antagonist activity at sigma2 receptor in guinea pig ileum longitudinal muscle assessed as inhibition of 5-HT-induced contractions; assay type: functional, tissue-based; conditions: Cavia porcellus
Procedure, shortened: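 Longitudinal muscle/myenteric plexus ileum segments from male guinea pigs (300-400 g), 1 g tension, Tyrode's at 37 °C gassed with 95% O2/5% CO2, 1 μM ketanserin present throughout. After 90 min equilibration, three noncumulative 5-HT concentration-response curves; the second is run with test compound. 5-HT contact 1 min, 20 min washes between doses; peak isotonic contraction recorded.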

[5] = test system: NCI/ADR-RES; assay: Growth inhibition of human MCF7/ADR cells highly expressing sigma1 receptor at 10 uM after 48 hrs by SRB assay; assay type: functional, cell-based
Procedure, shortened: (§1)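 MCF-7 or MCF-7/ADR cells seeded at 1 × 10⁴/well, dosed after 24 h with 10 μM compound for 48 h at 37 °C, 5% CO2. Fixed with cold TCA, stained with 0.4% SRB in 1% acetic acid, dye solubilized in 10 mM Tris, absorbance read at 520 nm. Percent inhibition given as mean ± SEM of three experiments.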

[6] = test system: MCF7; assay: Growth inhibition of human MCF7 cells at 10 uM after 48 hrs by SRB assay; assay type: functional, cell-based; procedure, shortened: as §1
[7] = Growth inhibition of human MCF7/ADR cells highly expressing sigma1 receptor after 48 hrs by SRB assay; assay type: functional; conditions: NCI/ADR-RES
Procedure, shortened: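 Cells seeded at 1 × 10⁴/well; after 24 h, compound (10 nM-10 μM) added in quadruplicate for 48 h at 37 °C, 5% CO2, with a time-zero plate read. TCA fixation, 0.4% SRB stain, absorbance at 520 nm. GI50 is the concentration halving net protein increase, interpolated from % growth versus log concentration; mean of triplicates.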

[8] = Cell cycle arrest in human MCF7/ADR cells highly expressing sigma1 receptor assessed as accumulation at G0/G1 phase at 10 uM after 48 hrs by propidium iodide staining based flow cytometry relative to control; assay type: functional; conditions: NCI/ADR-RES
Procedure, shortened: (§2)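 MCF-7 or MCF-7/ADR cells (3 × 10⁵/mL) held 48 h at 37 °C, 5% CO2 with 10 μM compound. Fixed in cold 70% ethanol for 15 min on ice, then stained 40 min at 37 °C with PI (50 μg/mL) plus RNase A (0.1 mg/mL) and 0.05% Triton X-100. Flow cytometry over 10000 events; one of three experiments shown.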

[9] = Cell cycle arrest in human MCF7/ADR cells highly expressing sigma1 receptor assessed as accumulation at G2/M phase at 10 uM after 48 hrs by propidium iodide staining based flow cytometry relative to control; assay type: functional; conditions: NCI/ADR-RES; procedure, shortened: as §2
[10] = Cell cycle arrest in human MCF7/ADR cells highly expressing sigma1 receptor assessed as accumulation at S phase at 10 uM after 48 hrs by propidium iodide staining based flow cytometry relative to control; assay type: functional; conditions: NCI/ADR-RES; procedure, shortened: as §2
[11] = test system: Mus musculus; assay: Increase in morphine-induced analgesia in CD1 mouse at 1 mg/kg, sc administered 30 mins before morphine challenge measured after 60 to 120 mins post morphine challenge by radiant heat tail flick test; assay type: functional, organism-based; set-up: dose 1 mg/kg
Procedure, shortened: (§3)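 Male CD-1 mice, 25-35 g. Radiant heat tail flick, IR source aimed at the lower third of the tail. Basal latency (2-3 s) is the mean of two trials 30 min apart. Drug 1 mg/kg sc or vehicle (DMSO 1%) given 30 min before morphine 5.0 mg/kg sc or saline. Read at 30, 60, 90 and 120 min after morphine; cutoff 12 s. Reported as %MPE, mean ± SEM, n=8; ANOVA with Student-Newman-Keuls.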

[12] = test system: Mus musculus; assay: Analgesic effect in CD1 mouse at 1 mg/kg, sc by radiant heat tail flick test; assay type: functional, organism-based; set-up: dose 1 mg/kg; procedure, shortened: as §3
[13] = test system: MCF7; assay: Cell cycle arrest in human MCF7 cells assessed as accumulation at S phase at 10 uM after 48 hrs by propidium iodide staining based flow cytometry relative to control; assay type: functional; procedure, shortened: as §2
[14] = test system: MCF7; assay: Cell cycle arrest in human MCF7 cells assessed as accumulation at G2/M phase at 10 uM after 48 hrs by propidium iodide staining based flow cytometry relative to control; assay type: functional; procedure, shortened: as §2
[15] = test system: MCF7; assay: Cell cycle arrest in human MCF7 cells assessed as accumulation at G0/G1 phase at 10 uM after 48 hrs by propidium iodide staining based flow cytometry relative to control; assay type: functional; procedure, shortened: as §2
[16] = test system: NCI/ADR-RES; assay: Induction of apoptosis in human MCF7/ADR cells highly expressing sigma1 receptor at 10 uM after 48 hrs by Annexin V staining based flow cytometry relative to control; assay type: functional
Procedure, shortened: (§4)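 MCF-7 or MCF-7/ADR cells (3 × 10⁵/mL) exposed to 10 μM compound for 48 h at 37 °C, 5% CO2. Stained with Annexin V-FITC (1:40) for 10 min at room temperature in binding buffer (10 mM Hepes pH 7.4, 140 mM NaCl, 2.5 mM CaCl2), then read by FACS. Reported as % Annexin V+ cells, mean ± SEM of three experiments.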

[17] = test system: MCF7; assay: Induction of apoptosis in human MCF7 cells at 10 uM after 48 hrs by Annexin V staining based flow cytometry relative to control; assay type: functional; procedure, shortened: as §4

Sigma non-opioid intracellular receptor 1, sequence (Q99720 whole entry): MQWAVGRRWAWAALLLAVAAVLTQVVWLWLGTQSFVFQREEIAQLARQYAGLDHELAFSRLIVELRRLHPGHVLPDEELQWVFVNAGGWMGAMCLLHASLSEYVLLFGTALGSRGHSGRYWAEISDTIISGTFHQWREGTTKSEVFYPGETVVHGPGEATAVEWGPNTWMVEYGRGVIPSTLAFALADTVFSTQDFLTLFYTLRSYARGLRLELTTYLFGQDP

Structure (SMILES)	Ki selectivity ratio (sigma2/sigma1) [1]	pKi [3]	IC50 [4] [nM]	Ki [2] [nM]	Activity [5]	Activity [6]	other results
c1ccc(CN2CCC3(CCc4ccccc4O3)CC2)cc1	36	7.66	–	–	–	–	pKi ([2]; jurkat): 9.21
c1ccc(CN2CCC3(CCc4ccccc4C3)CC2)cc1	32	7.85	> 10000	0.437	–	–	–
c1ccc(CN2CCC3(CC2)OCc2ccccc2S3)cc1	2510	6.65	> 10000	0.0891	Active	inactive	–
O=C1CC2(CCN(Cc3ccccc3)CC2)Oc2ccccc21	1440	6.52	7200	0.209	Active	inactive	GI50 [7]: 10000 nM
c1ccc(CN2CCC3(CC2)OCc2ccccc2O3)cc1	2340	6.64	3900	0.0977	Active	inactive	–
O=C1CC(C2CCN(CCc3ccccc3)CC2)Oc2ccccc21 (racemic)	76	8.08	–	–	Active	inactive	–
O=C1CC(C2CCN(Cc3ccccc3)CC2)Oc2ccccc21 (racemic)	2630	6.76	–	–	Active	inactive	Activity [8]: 62.7%; Activity [9]: 23.3%; Activity [10]: 14%
c1ccc(CN2CCC(C3CCc4ccccc4S3)CC2)cc1 (racemic)	1000	7.24	8400	0.0575	Active	inactive	–
O=C1CC(C2CCN(Cc3ccccc3)CC2)Sc2ccccc21 (racemic)	–	5.81	–	–	Active	inactive	Activity [8]: 61.5%; Activity [11]: Active; Activity [9]: 24.4%; Activity [10]: 13.9%; Activity [12]: inactive
O=C(CCCN1CCC(O)(c2ccc(Cl)cc2)CC1)c1ccc(F)cc1 [HALOPERIDOL]	–	6.95	–	–	–	–	–
c1ccc(CN2CCC3(CCc4ccccc4S3)CC2)cc1 [SPIPETHIANE]	676	6.4	6300	0.589	Active	inactive	Activity [8]: 55.1%; Activity [13]: 10%; Activity [9]: 24.8%; Activity [10]: 20.1%; Activity [14]: 17%; Activity [15]: 73%; Activity [16]: 5.4%; Activity [17]: 2.7%
